# Tests used:
# [1] = Chemical stability in presence of snake venom phosphodiesterase at 50 uM and pH 8.4; format: physicochemical; conditions: buffer
# Method in brief: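 Oligonucleotides (50 μM) incubated at 37 °C in 50 mM Tris-HCl (pH 8.5) with 72 mM NaCl, 14 mM MgCl2 and 2.5 × 10^-4 U/ml snake venom phosphodiesterase; hydrolysis followed over time.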
# Nucleic Acid [2] = test: Binding affinity to RNA 3'-CAUGGUAAGGCC-5' assessed as melting temperature; format: nucleic-acid assay
# Nucleic Acid [3] = test: Binding affinity to RNA 3'-CAUGGGAAGGCC-5' assessed as melting temperature; format: nucleic-acid assay
# Nucleic Acid [4] = test: Binding affinity to RNA 3'-CAUGGCAAGGCC-5' assessed as melting temperature; format: nucleic-acid assay
# Nucleic Acid [5] = test: Binding affinity to RNA 3'-CAUGGAAAGGCC-5' assessed as melting temperature; format: nucleic-acid assay
# Nucleic Acid [6] = test: Binding affinity to RNA 3'-CAUGGAAAGGCC-5' assessed as change in melting temperature; format: nucleic-acid assay
Tm (Nucleic Acid [2]) [°C],Tm (Nucleic Acid [3]) [°C],Tm (Nucleic Acid [4]) [°C],Tm (Nucleic Acid [5]) [°C],ΔTm (Nucleic Acid [6]) [°C],Structure (SMILES),Stability [1]
–,–,–,–,–,Cc1cn([C@H]2C[C@H](O)[C@@H](COP(=O)(O)O[C@H]3[C@@H](OC(=O)NCCCCN)[C@H](n4ccc(=O)[nH]c4=O)O[C@@H]3COP(=O)(O)O[C@H]3[C@@H](OC(=O)NCCCCN)[C@H](n4ccc(=O)[nH]c4=O)O[C@@H]3CO)O2)c(=O)[nH]c1=O,Stable
58,63,57,–,–,CO[C@@H]1[C@H](OP(=O)(O)OC[C@H]2O[C@@H](n3ccc(=O)[nH]c3=O)[C@H](OC)[C@@H]2OP(=O)(O)OC[C@H]2O[C@@H](n3ccc(=O)[nH]c3=O)[C@H](OC)[C@@H]2OP(=O)(O)OC[C@H]2O[C@@H](n3ccc(=O)[nH]c3=O)[C@H](OC)[C@@H]2OP(=O)(O)OC[C@H]2O[C@@H](n3ccc(N)nc3=O)[C@H](OC)[C@@H]2OP(=O)(O)OC[C@H]2O[C@@H](n3ccc(N)nc3=O)[C@H](OC)[C@@H]2OP(=O)(O)OC[C@H]2O[C@@H](n3cnc4c(=O)[nH]c(N)nc43)[C@H](OC)[C@@H]2OP(=O)(O)OC[C@H]2O[C@@H](n3cnc4c(=O)[nH]c(N)nc43)[C@H](OC)[C@@H]2O)[C@@H](COP(=O)(O)O[C@H]2[C@@H](OC)[C@H](n3ccc(N)nc3=O)O[C@@H]2COP(=O)(O)O[C@H]2[C@@H](OC)[C@H](n3cnc4c(N)ncnc43)O[C@@H]2COP(=O)(O)O[C@H]2[C@@H](OC)[C@H](n3ccc(=O)[nH]c3=O)O[C@@H]2COP(=O)(O)O[C@H]2[C@@H](OC)[C@H](n3cnc4c(=O)[nH]c(N)nc43)O[C@@H]2CO)O[C@H]1n1ccc(N)nc1=O,–
–,–,–,61,14,CO[C@@H]1[C@H](OP(=O)(O)OC[C@H]2O[C@@H](n3ccc(=O)[nH]c3=O)[C@H](OC)[C@@H]2OP(=O)(O)OC[C@H]2O[C@@H](n3ccc(=O)[nH]c3=O)[C@H](OC)[C@@H]2OP(=O)(O)OC[C@H]2O[C@@H](n3ccc(=O)[nH]c3=O)[C@H](OC(=O)NCCCCN)[C@@H]2OP(=O)(O)OC[C@H]2O[C@@H](n3ccc(N)nc3=O)[C@H](OC)[C@@H]2OP(=O)(O)OC[C@H]2O[C@@H](n3ccc(N)nc3=O)[C@H](OC)[C@@H]2OP(=O)(O)OC[C@H]2O[C@@H](n3cnc4c(=O)[nH]c(N)nc43)[C@H](OC)[C@@H]2OP(=O)(O)OC[C@H]2O[C@@H](n3cnc4c(=O)[nH]c(N)nc43)[C@H](OC)[C@@H]2O)[C@@H](COP(=O)(O)O[C@H]2[C@@H](OC)[C@H](n3ccc(N)nc3=O)O[C@@H]2COP(=O)(O)O[C@H]2[C@@H](OC)[C@H](n3cnc4c(N)ncnc43)O[C@@H]2COP(=O)(O)O[C@H]2[C@@H](OC(=O)NCCCCN)[C@H](n3ccc(=O)[nH]c3=O)O[C@@H]2COP(=O)(O)O[C@H]2[C@@H](OC)[C@H](n3cnc4c(=O)[nH]c(N)nc43)O[C@@H]2CO)O[C@H]1n1ccc(N)nc1=O,–
–,–,–,47,–,CO[C@@H]1[C@H](OP(=O)(O)OC[C@H]2O[C@@H](n3ccc(=O)[nH]c3=O)[C@H](OC)[C@@H]2OP(=O)(O)OC[C@H]2O[C@@H](n3ccc(=O)[nH]c3=O)[C@H](OC)[C@@H]2OP(=O)(O)OC[C@H]2O[C@@H](n3ccc(=O)[nH]c3=O)[C@H](OC(N)=O)[C@@H]2OP(=O)(O)OC[C@H]2O[C@@H](n3ccc(N)nc3=O)[C@H](OC)[C@@H]2OP(=O)(O)OC[C@H]2O[C@@H](n3ccc(N)nc3=O)[C@H](OC)[C@@H]2OP(=O)(O)OC[C@H]2O[C@@H](n3cnc4c(=O)[nH]c(N)nc43)[C@H](OC)[C@@H]2OP(=O)(O)OC[C@H]2O[C@@H](n3cnc4c(=O)[nH]c(N)nc43)[C@H](OC)[C@@H]2O)[C@@H](COP(=O)(O)O[C@H]2[C@@H](OC)[C@H](n3ccc(N)nc3=O)O[C@@H]2COP(=O)(O)O[C@H]2[C@@H](OC)[C@H](n3cnc4c(N)ncnc43)O[C@@H]2COP(=O)(O)O[C@H]2[C@@H](OC(N)=O)[C@H](n3ccc(=O)[nH]c3=O)O[C@@H]2COP(=O)(O)O[C@H]2[C@@H](OC)[C@H](n3cnc4c(=O)[nH]c(N)nc43)O[C@@H]2CO)O[C@H]1n1ccc(N)nc1=O,–
–,–,–,61,18,CO[C@@H]1[C@H](OP(=O)(O)OC[C@H]2O[C@@H](n3ccc(=O)[nH]c3=O)[C@H](OC(=O)NCCCCN)[C@@H]2OP(=O)(O)OC[C@H]2O[C@@H](n3ccc(=O)[nH]c3=O)[C@H](OC)[C@@H]2OP(=O)(O)OC[C@H]2O[C@@H](n3ccc(=O)[nH]c3=O)[C@H](OC(=O)NCCCCN)[C@@H]2OP(=O)(O)OC[C@H]2O[C@@H](n3ccc(N)nc3=O)[C@H](OC)[C@@H]2OP(=O)(O)OC[C@H]2O[C@@H](n3ccc(N)nc3=O)[C@H](OC)[C@@H]2OP(=O)(O)OC[C@H]2O[C@@H](n3cnc4c(=O)[nH]c(N)nc43)[C@H](OC)[C@@H]2OP(=O)(O)OC[C@H]2O[C@@H](n3cnc4c(=O)[nH]c(N)nc43)[C@H](OC)[C@@H]2O)[C@@H](COP(=O)(O)O[C@H]2[C@@H](OC)[C@H](n3ccc(N)nc3=O)O[C@@H]2COP(=O)(O)O[C@H]2[C@@H](OC)[C@H](n3cnc4c(N)ncnc43)O[C@@H]2COP(=O)(O)O[C@H]2[C@@H](OC)[C@H](n3ccc(=O)[nH]c3=O)O[C@@H]2COP(=O)(O)O[C@H]2[C@@H](OC)[C@H](n3cnc4c(=O)[nH]c(N)nc43)O[C@@H]2CO)O[C@H]1n1ccc(N)nc1=O,–
59,68,57,69,4,CO[C@@H]1[C@H](OP(=O)(O)OC[C@H]2O[C@@H](n3ccc(=O)[nH]c3=O)[C@H](OC(=O)NCCCCN)[C@@H]2OP(=O)(O)OC[C@H]2O[C@@H](n3ccc(=O)[nH]c3=O)[C@H](OC)[C@@H]2OP(=O)(O)OC[C@H]2O[C@@H](n3ccc(=O)[nH]c3=O)[C@H](OC)[C@@H]2OP(=O)(O)OC[C@H]2O[C@@H](n3ccc(N)nc3=O)[C@H](OC)[C@@H]2OP(=O)(O)OC[C@H]2O[C@@H](n3ccc(N)nc3=O)[C@H](OC)[C@@H]2OP(=O)(O)OC[C@H]2O[C@@H](n3cnc4c(=O)[nH]c(N)nc43)[C@H](OC)[C@@H]2OP(=O)(O)OC[C@H]2O[C@@H](n3cnc4c(=O)[nH]c(N)nc43)[C@H](OC)[C@@H]2O)[C@@H](COP(=O)(O)O[C@H]2[C@@H](OC)[C@H](n3ccc(N)nc3=O)O[C@@H]2COP(=O)(O)O[C@H]2[C@@H](OC)[C@H](n3cnc4c(N)ncnc43)O[C@@H]2COP(=O)(O)O[C@H]2[C@@H](OC)[C@H](n3ccc(=O)[nH]c3=O)O[C@@H]2COP(=O)(O)O[C@H]2[C@@H](OC)[C@H](n3cnc4c(=O)[nH]c(N)nc43)O[C@@H]2CO)O[C@H]1n1ccc(N)nc1=O,–
–,–,–,43,–,CO[C@@H]1[C@H](OP(=O)(O)OC[C@H]2O[C@@H](n3ccc(=O)[nH]c3=O)[C@H](OC(N)=O)[C@@H]2OP(=O)(O)OC[C@H]2O[C@@H](n3ccc(=O)[nH]c3=O)[C@H](OC)[C@@H]2OP(=O)(O)OC[C@H]2O[C@@H](n3ccc(=O)[nH]c3=O)[C@H](OC(N)=O)[C@@H]2OP(=O)(O)OC[C@H]2O[C@@H](n3ccc(N)nc3=O)[C@H](OC)[C@@H]2OP(=O)(O)OC[C@H]2O[C@@H](n3ccc(N)nc3=O)[C@H](OC)[C@@H]2OP(=O)(O)OC[C@H]2O[C@@H](n3cnc4c(=O)[nH]c(N)nc43)[C@H](OC)[C@@H]2OP(=O)(O)OC[C@H]2O[C@@H](n3cnc4c(=O)[nH]c(N)nc43)[C@H](OC)[C@@H]2O)[C@@H](COP(=O)(O)O[C@H]2[C@@H](OC)[C@H](n3ccc(N)nc3=O)O[C@@H]2COP(=O)(O)O[C@H]2[C@@H](OC)[C@H](n3cnc4c(N)ncnc43)O[C@@H]2COP(=O)(O)O[C@H]2[C@@H](OC)[C@H](n3ccc(=O)[nH]c3=O)O[C@@H]2COP(=O)(O)O[C@H]2[C@@H](OC)[C@H](n3cnc4c(=O)[nH]c(N)nc43)O[C@@H]2CO)O[C@H]1n1ccc(N)nc1=O,–

# Reference: ChEMBL document CHEMBL2157935, “Synthesis and properties of cationic 2'-O-[N-(4-aminobutyl)carbamoyl] modified oligonucleotides” (Bioorg Med Chem Lett, 2012)
